Reference: ChEMBL document CHEMBL2093137, “WHO-TDR NTD Screening”
In brackets after ≈: the same amount, converted by molar mass.

How the values were obtained:
Schistosoma mansoni = assay: WHO-TDR: Schistosomiasis; format: functional; set-up: concentration or dose not given beside the values
Outline: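 Percent inhibition and IC50 describe activity against whole Schistosoma mansoni worms of the Puerto Rican strain, tested as larvae and/or adults. The compounds screened were a diverse set of 10,000 from Life Chemicals, filtered for drug-likeness and reactive groups. Testing followed previously published standard procedures, with a reference drug as positive control.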

Plasmodium falciparum K1 = assay: WHO-TDR: Malaria; format: functional, organism-based, Homo sapiens; details: Erythrocyte
Outline: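 Values are IC50 figures for antiplasmodial potency. They come from a whole-organism screen of 10,000 diverse Life Chemicals compounds against Plasmodium falciparum K1 growing inside human red blood cells, run by previously published standard procedures.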

Brugia malayi = assay: WHO-TDR: Lymphatic Filariasis; format: functional; set-up: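 tested at 10 µM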
Outline: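 The screening set was a 10,000-compound diverse library from Life Chemicals, filtered for drug-likeness and for reactive groups. It was run against Brugia malayi microfilariae as whole organisms, using previously published standard procedures. Reference drugs acted as positive controls, and activity is reported both as percent inhibition and as IC50.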

Trypanosoma cruzi = assay: WHO-TDR: Chagas disease; format: functional, organism-based, Homo sapiens; details: MRC5
Outline: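 Each IC50 reflects antiparasitic potency against intracellular amastigotes of Trypanosoma cruzi Tulahuen CL2 beta-galactosidase strain. These were cultured in MRC-5SV2 human lung fibroblasts and exposed to a 10,000-compound diverse Life Chemicals library screened according to published standard procedures with a reference drug as positive control.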

[1] = WHO-TDR: Cytotoxicity; format: toxicity, cell-based; details: human, MRC5 cells
Onchocerca ochengi = assay: WHO-TDR: Onchocerciasis; format: functional; set-up: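 at 12.5 µM on microfilariae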
Outline: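 Percent inhibition and IC50 describe activity against microfilariae of Onchocerca ochengi or Onchocerca lienalis, used as animal-pathogen substitutes for the human parasite. The compounds tested made up a 10,000-member diverse library from Life Chemicals.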

Leishmania infantum = assay: WHO-TDR: Leishmaniasis; format: functional, organism-based, Mus musculus; details: Macrophage
Outline: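 Values are IC50 figures for antiparasitic potency. They come from a whole-organism screen of a 10,000-compound diverse Life Chemicals library against Leishmania infantum MHOM/MA(BE)/67 amastigotes inside murine peritoneal macrophage host cells.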

[2] = test system: Trypanosoma brucei brucei; assay: WHO-TDR: Human African Trypanosomiasis (HAT); format: functional, organism-based; details: Squib-427
Outline: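 Values are IC50 figures for antiparasitic potency. They come from a whole-organism screen of 10,000 diverse Life Chemicals compounds against bloodstream-form Trypanosoma brucei (Squib 427 strain).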

| Compound | % Inhibition (Schistosoma mansoni) | IC50 (Plasmodium falciparum K1) | % Inhibition (Brugia malayi) | IC50 (Trypanosoma cruzi) | IC50 [1] | % Inhibition (Onchocerca ochengi) | IC50 (Leishmania infantum) | IC50 [2] |
| --- | --- | --- | --- | --- | --- | --- | --- | --- |
| COc1ccc2nc(-c3ccc(F)c(NC(=O)Cc4ccccc4)c3)cn2n1 | 25% | > 11.3 µg/mL | 0% | > 11.3 µg/mL | > 11.3 µg/mL | 0% | 0.366 µg/mL (≈ 0.972 µM) | > 11.3 µg/mL |
| COc1ccc(CCC(=O)NCCc2ccc(N3CCCC3)cc2)cc1 | 0% | > 10.6 µg/mL | 0% | > 10.6 µg/mL | > 10.6 µg/mL | 0% | 0.342 µg/mL (≈ 0.97 µM) | > 10.6 µg/mL |
| CCC(=O)Nc1ccc(S(=O)(=O)NCCc2ccc(N3CCCC3)cc2)c(C)c1 | 0% | > 12.5 µg/mL | 0% | 5.06 µg/mL (≈ 12.2 µM) | > 12.5 µg/mL | 100% | > 12.5 µg/mL | 6.95 µg/mL (≈ 16.7 µM) |
| CCSc1nc(-c2ccccc2)c(NC(C)=O)s1 | 0% | > 8.35 µg/mL | 0% | > 8.35 µg/mL | > 8.35 µg/mL | 0% | 0.27 µg/mL (≈ 0.97 µM) | > 8.35 µg/mL |
| CCOc1ccccc1C(=O)Nc1sc(SCC(N)=O)nc1-c1ccccc1 | 0% | > 12.4 µg/mL | 0% | 7.06 µg/mL (≈ 17.1 µM) | > 12.4 µg/mL | 100% | > 12.4 µg/mL | 3.97 µg/mL (≈ 9.6 µM) |
| NC(=O)CSc1nc(-c2ccccc2)c(NC(=O)c2cc3ccccc3o2)s1 | 25% | > 12.3 µg/mL | 33.33% | > 12.3 µg/mL | > 12.3 µg/mL | 100% | > 12.3 µg/mL | > 12.3 µg/mL |
| Cc1csc(NC(=O)CSc2nc(-c3ccccc3)c(N)s2)n1 | 0% | > 10.9 µg/mL | 33.33% | 7.18 µg/mL (≈ 19.8 µM) | > 10.9 µg/mL | 50% | 0.352 µg/mL (≈ 0.971 µM) | > 10.9 µg/mL |
| Cc1nnc(NC(=O)CSc2nc(-c3ccccc3)c(N)s2)s1 | 16.7% | > 10.9 µg/mL | 33.33% | > 10.9 µg/mL | > 10.9 µg/mL | 0% | 0.353 µg/mL (≈ 0.971 µM) | > 10.9 µg/mL |
| Cc1cc(-c2nnc(NC(=O)c3nc4ccccc4s3)o2)nn1C | 0% | > 10.2 µg/mL | 33.33% | 3.72 µg/mL (≈ 10.9 µM) | > 10.2 µg/mL | 100% | > 10.2 µg/mL | > 10.2 µg/mL |
| Cc1cc(-c2nnc(NC(=O)CSc3ccc(F)cc3)o2)nn1C | 0% | > 10.4 µg/mL | 33.33% | > 10.4 µg/mL | > 10.4 µg/mL | 0% | 0.337 µg/mL (≈ 0.97 µM) | > 10.4 µg/mL |
| Cc1cc(-c2nnc(NC(=O)C3CCCCN3S(=O)(=O)c3cccs3)o2)nn1C (centres undefined) | 0% | > 13.1 µg/mL | 33.33% | 4.26 µg/mL (≈ 9.75 µM) | 4.91 µg/mL (≈ 11.2 µM) | 100% | 4.24 µg/mL (≈ 9.71 µM) | 4.14 µg/mL (≈ 9.49 µM) |
| CC(C)CC(=O)NCCOc1ccc2nnc(-c3ccccc3)n2n1 | 16.7% | > 10.2 µg/mL | 33.33% | > 10.2 µg/mL | > 10.2 µg/mL | 0% | 0.33 µg/mL (≈ 0.972 µM) | > 10.2 µg/mL |
| O=C(CCSc1ccccc1)NCCOc1ccc2nnc(-c3ccc(F)cc3)n2n1 | 41.7% | > 13.1 µg/mL | 33.33% | > 13.1 µg/mL | > 13.1 µg/mL | 0% | 0.425 µg/mL (≈ 0.971 µM) | > 13.1 µg/mL |
